Measured values taken from ChEMBL document CHEMBL4680305, “Synthesis and biological evaluation of all possible inosine-mixed cyclic dinucleotides that activate different hSTING variants” (Bioorg Med Chem, 2021).
Calls of active or inactive are those of the source. The calls are words filed in the database; no cut-off is given here.

system: HEK293T; test: Activation of human STING R232H mutant expressed in HEK293T cells assessed as increase IFN-beta activity at 5 uM […] by dual-luciferase reporter gene assay; format: cell-based; settings: filed as activator
Outline: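 HEK293T cells were co-transfected using polyjet with pcDNA3.1-hSTING R232H (50 ng), pGL3-IFNβ firefly reporter (400 ng) and pGL4.74-Rluc-TK (50 ng). After 24 h, cells were stimulated with 5 µM CDN for 30 min in digitonin buffer (10 µg/mL digitonin, 1 mM ATP, 0.1 mM GTP, HEPES/KCl/MgCl2), then put back in normal medium. Lysates were taken 12 h later for dual-luciferase readout; mean ± s.e.m., n = 5.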

For `Nc1ccn([C@@H]2O[C@@H]3COP(=O)(O)O[C@@H]4[C@H](O)[C@@H](COP(=O)(O)O[C@@H]2[C@@H]3O)O[C@H]4n2cnc3c(=O)[nH]cnc32)c(=O)n1`, which Activity is on record?
The Activity was “Active”.

Which Activity does the source give for `Nc1ncnc2c1ncn2[C@@H]1O[C@@H]2COP(=O)(O)O[C@H]3[C@@H](O)[C@H](n4cnc5c(O)ncnc54)O[C@@H]3COP(=O)(O)O[C@@H]1[C@@H]2O` here?
The Activity was “Active”.

For `Nc1nc2c(ncn2[C@@H]2O[C@@H]3COP(=O)(O)O[C@@H]4[C@H](O)[C@@H](COP(=O)(O)O[C@@H]2[C@@H]3O)O[C@H]4n2cnc3c(=O)[nH]cnc32)c(=O)[nH]1`, which Activity is on record?
Its Activity is “Active”.

Which Activity does the source give for `O=c1[nH]cnc2c1ncn2[C@@H]1O[C@@H]2COP(=O)(O)O[C@@H]3[C@H](O)[C@@H](COP(=O)(O)O[C@H]2[C@H]1O)O[C@H]3n1cnc2c(=O)[nH]cnc21` here?
Its Activity is “Active”.

Which Activity does the source give for `Nc1ccn([C@@H]2O[C@@H]3COP(=O)(O)O[C@H]4[C@@H](O)[C@H](n5cnc6c(=O)[nH]cnc65)O[C@@H]4COP(=O)(O)O[C@@H]2[C@@H]3O)c(=O)n1` here?
The Activity was “Active”.

Which Activity does the source give for `O=c1ccn([C@@H]2O[C@@H]3COP(=O)(O)O[C@@H]4[C@H](O)[C@@H](COP(=O)(O)O[C@@H]2[C@@H]3O)O[C@H]4n2cnc3c(=O)[nH]cnc32)c(=O)[nH]1` here?
The Activity was “Active”.

For `Nc1ncnc2c1ncn2[C@@H]1O[C@@H]2COP(=O)(O)O[C@@H]3[C@H](O)[C@@H](COP(=O)(O)O[C@@H]1[C@@H]2O)O[C@H]3n1cnc2c(O)ncnc21`, which Activity is on record?
Its Activity is “Active”.

For `O=c1[nH]cnc2c1ncn2[C@@H]1O[C@@H]2COP(=O)(O)O[C@@H]3[C@H](O)[C@@H](COP(=O)(O)O[C@@H]1[C@@H]2O)O[C@H]3n1cnc2c(=O)[nH]cnc21`, which Activity is on record?
The Activity was “Active”.

For `Nc1ncnc2c1ncn2[C@@H]1O[C@@H]2COP(=O)(O)O[C@@H]3[C@H](O)[C@@H](COP(=O)(O)O[C@H]2[C@H]1O)O[C@H]3n1cnc2c(=O)[nH]cnc21`, which Activity is on record?
Its Activity is “Active”.

target: Stimulator of interferon genes protein (Homo sapiens, UniProt Q86WV6); test: Binding affinity to wild-type human STING-CTD (139-379) expressed in Escherichia coli BL21(D Escherichia ) cells by isothermal titration calorimetry; settings: not given
Sequence (Q86WV6 whole entry): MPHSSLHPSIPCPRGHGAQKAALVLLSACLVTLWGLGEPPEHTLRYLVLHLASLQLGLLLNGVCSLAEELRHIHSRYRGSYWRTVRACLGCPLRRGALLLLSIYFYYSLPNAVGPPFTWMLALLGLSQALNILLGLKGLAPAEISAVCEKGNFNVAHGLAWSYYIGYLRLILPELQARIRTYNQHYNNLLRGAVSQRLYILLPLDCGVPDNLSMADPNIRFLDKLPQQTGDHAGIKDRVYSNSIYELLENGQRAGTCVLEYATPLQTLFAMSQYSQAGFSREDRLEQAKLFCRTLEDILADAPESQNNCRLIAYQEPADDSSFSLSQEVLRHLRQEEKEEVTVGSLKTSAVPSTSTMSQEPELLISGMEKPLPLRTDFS

Which Kd does the source give for `O=c1[nH]cnc2c1ncn2[C@@H]1O[C@@H]2COP(=O)(O)O[C@H]3[C@@H](O)[C@H](n4cnc5c(=O)[nH]cnc54)O[C@@H]3COP(=O)(O)O[C@H]2[C@H]1O` here?
The Kd was 19.5 µM.

system: not listed separately; test: Stability of compound in presence of 20% FBS; settings: not given
Outline: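 CDN at 0.1 µg/µL was incubated at 37 °C in 20% FBS with 20 mM PBS pH 7.4 and 5 mM MgCl2, against a water control. Aliquots taken at various time points were quenched with EDTA pH 8.0 and centrifuged. They were analysed by HPLC with UV at 254 nm, using 10 mM TEAA/MeCN mobile phase at 25 °C.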

For `Nc1ncnc2c1ncn2[C@@H]1O[C@@H]2COP(=O)(O)O[C@H]3[C@@H](O)[C@H](n4cnc5c(O)ncnc54)O[C@@H]3COP(=O)(O)O[C@H]2[C@H]1O`, which Stability is on record?
Its Stability is “Stable”.
